Experimental data taken from ChEMBL document CHEMBL3272089, “Synthesis and antitumor activity of dihydro-5-azacytidine, a hydrolytically stable analogue of 5-azacytidine” (J Med Chem, 1977).
Calls of active or inactive are those of the source. The calls are words filed in the database; no cut-off is given here.

Columns and labels:
L1210 [1] = test: Antitumor activity against mouse L1210 cells allografted in po dosed mouse assessed as increase in life span at optimal dose administered qd from day 1 to day 9 post tumor implantation relative to control; format: functional
In short: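 Mice bearing ip-implanted L1210 were dosed orally, nonfasting, with compound in 0.9% saline. Dose-response in twofold steps, mg/kg per dose. % ILS relative to untreated controls at the optimal dose. Weight change (test minus control) on day 5.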

L1210 [2] = test: Antitumor activity against mouse L1210 cells allografted in ip dosed mouse assessed as increase in life span at optimal dose administered qd from day 1 to day 9 post intracerebral tumor implantation relative to control; format: functional
In short: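 L1210 cells implanted intracerebrally in mice. Drug given ip in 0.9% saline, dose-response in twofold dose steps (mg/kg per injection). Antitumor effect as % increase in life-span over untreated controls at the optimal dose. Test minus control body-weight change recorded on day 5.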

Mus musculus [3] = test: Toxicity in ip dosed mouse allografted with mouse L1210 cells assessed as dose required for optimal activity administered qd on day 1 post tumor implantation; format: organism-based; details: in vivo
In short: (§1)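 Tumour cells were implanted ip (intracerebrally for IC-L1210), with the compound given in 0.9% saline ip, or orally to nonfasting mice in PO-L1210. Dose–response series each halved the preceding dose, expressed as mg/kg per injection. Activity was read as % increase in life-span (% ILS) over untreated controls, and from this the minimum, optimal and maximum active doses were taken.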

Mus musculus [4] = test: Toxicity in ip dosed mouse allografted with mouse L1210 cells assessed as dose required for optimal activity administered qd on day 1, 5 and 9 post tumor implantation; format: organism-based; details: in vivo; in short: as §1
Mus musculus [5] = test: Toxicity in ip dosed mouse allografted with 5-azacytidine-resistant mouse L1210 cells assessed as dose required for optimal activity administered qd from day 1 to day 9 post tumor implantation; format: organism-based; details: in vivo; in short: as §1
Mus musculus [6] = test: Toxicity in po dosed mouse allografted with mouse L1210 cells assessed as dose required for optimal activity administered qd from day 1 to day 9 post tumor implantation; format: organism-based; details: in vivo; in short: as §1
Mus musculus [7] = test: Toxicity in ip dosed mouse allografted with mouse P388 cells assessed as dose required for optimal activity administered qd from day 1 to day 9 post tumor implantation; format: organism-based; details: in vivo; in short: as §1
L1210 [8] = test: Antitumor activity against mouse L1210 cells allografted in ip dosed mouse assessed as dose required for maximal activity administered qd on day 1 post tumor implantation; format: functional; in short: as §1
L1210 [9] = test: Antitumor activity against mouse L1210 cells allografted in ip dosed mouse assessed as dose required for maximal activity administered qd on day 1, 5 and 9 post tumor implantation; format: functional; in short: as §1
L1210 [10] = test: Antitumor activity against mouse L1210 cells allografted in ip dosed mouse assessed as dose required for maximal activity administered qd from day 1 to day 9 post tumor implantation; format: functional; in short: as §1
L1210 [11] = test: Antitumor activity against mouse L1210 cells allografted in po dosed mouse assessed as dose required for maximal activity administered qd from day 1 to day 9 post tumor implantation; format: functional; in short: as §1
P388 = test: Antitumor activity against mouse P388 cells allografted in ip dosed mouse assessed as dose required for maximal activity administered qd from day 1 to day 9 post tumor implantation; format: functional; in short: as §1
[12] = Solubility of the compound in water at pH 6; format: physicochemical
L1210 [13] = test: Antitumor activity against mouse L1210 cells allografted in ip dosed mouse assessed as change in body weight at optimal dose administered qd from day 1 to day 9 post tumor implantation measured on day 5 relative to control; format: functional
In short: (§2)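 Mice bearing tumour cells implanted ip (intracerebrally in the IC-L1210 system) got compound in 0.9% saline ip on the stated schedule, or orally to nonfasting animals in the PO-L1210 system. Day-1 dosing, per day, or every 6 h counted from implantation. The value is the difference in average body weight change (g) on day 5 between the optimal-dose group (T) and controls (C).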

[14] = Chemical stability in 1 N ammonium hydroxide solution at room temperature after 7 days; format: physicochemical; details: 168 h
In short: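 The compound was stored 7 days at room temperature in 1 N ammonium hydroxide, then recovered and checked as the free base.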

L1210 [15] = test: Antitumor activity against 5-azacytidine-resistant mouse L1210 cells allografted in ip dosed mouse assessed as change in body weight at optimal dose administered qd from day 1 to day 9 post tumor implantation measured on day 5 relative to control; format: functional; in short: as §2
L1210 [16] = test: Antitumor activity against mouse L1210 cells allografted in ip dosed mouse assessed as change in body weight at optimal dose administered every 6 hrs on day 1, 5 and 9 post tumor implantation measured on day 5 relative to control; format: functional; in short: as §2
L1210 [17] = test: Antitumor activity against mouse L1210 cells allografted in ip dosed mouse assessed as change in body weight at optimal dose administered qd on day 1, 5 and 9 post tumor implantation measured on day 5 relative to control; format: functional; in short: as §2
L1210 [18] = test: Antitumor activity against mouse L1210 cells allografted in ip dosed mouse assessed as increase in life span at optimal dose administered qd on day 1 post tumor implantation relative to control; format: functional
In short: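 L1210 leukemia cells implanted ip in mice. Drug given ip in 0.9% saline: day 1 only (QD1); days 1, 5, 9 (Q4D); every 6 h on days 1, 5, 9 (Q4D(Q6H)); or days 1-9 (QD1-9). Dose-response run in twofold steps, dose in mg/kg per injection. % ILS versus untreated controls at the optimal dose. Toxicity taken as test minus control body-weight change on day 5.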

B16 = test: Antitumor activity against mouse B16 cells allografted in ip dosed mouse assessed as dose required for minimal activity administered qd from day 1 to day 9 post tumor implantation; format: functional; details: read-out: MED; in short: as §1
[19] = Drug degradation in 1 N ammonium hydroxide solution assessed as l-beta-D-Ribofuranosyl-3-guanylurea level; format: physicochemical
L1210 [20] = test: Cytotoxicity against mouse L1210 cells assessed as cessation of growth; format: functional, cell-based
L1210 [21] = test: Cytotoxicity against mouse L1210 cells assessed as cessation of growth in presence of cytidine; format: functional, cell-based
L1210 [22] = test: Cytotoxicity against mouse L1210 cells assessed as cessation of growth in presence of uridine; format: functional, cell-based
[23] = Half life of the compound at 25 degC at pH 7 by HPLC analysis; format: physicochemical
[24] = Drug degradation in lactated Ringer's solution at 25 degC after 4.7 hrs; format: physicochemical; details: read-out: Drug degradation

Compound `Cl.NC1=NC(=O)N([C@@H]2O[C@H](CO)[C@@H](O)[C@H]2O)CN1` has an ILS (L1210 [1]) of 50%, an ILS (L1210 [2]) of 46% and an Activity (Mus musculus [3]) of 600 mg/kg. The Activity (Mus musculus [4]) was 600 mg/kg, the Activity (Mus musculus [5]) was 25 mg/kg and the Activity (Mus musculus [6]) was 400 mg/kg. The Activity (Mus musculus [7]) was 100 mg/kg, the MAD (L1210 [8]) was 1600 mg/kg and the MAD (L1210 [9]) was 600 mg/kg. The MAD (L1210 [10]) was 200 mg/kg, the MAD (L1210 [11]) was 400 mg/kg and the MAD (P388) was 200 mg/kg. The solubility [12] was 40 mg/mL, the Activity (L1210 [13]) was -3.9 g and the Stability [14] was “Stable”. The Activity (L1210 [15]) was 0.1 g, the Activity (L1210 [16]) was -2.5 g and the Activity (L1210 [17]) was -4.3 g. It also gave an ILS (L1210 [18]) of 34%.

Compound `Nc1ncn([C@@H]2O[C@H](CO)[C@@H](O)[C@H]2O)c(=O)n1` [AZACITIDINE] has an ILS (L1210 [1]) of 24%, an ILS (L1210 [2]) of 28% and a minimal effective dose (B16) of 1.5 mg/kg. It also gave an Activity (Mus musculus [3]) of 50 mg/kg, an Activity (Mus musculus [4]) of 10 mg/kg and an Activity (Mus musculus [6]) of 12.5 mg/kg. The Activity (Mus musculus [7]) was 3 mg/kg, the MAD (L1210 [8]) was 100 mg/kg and the MAD (L1210 [9]) was 20 mg/kg. It also gave an MAD (L1210 [10]) of 3.13 mg/kg, an MAD (L1210 [11]) of 25 mg/kg and an MAD (P388) of 3 mg/kg. The Stability [19] was “Unstable”, the Activity (L1210 [20]) was “Active” and the Activity (L1210 [21]) was “inactive”. The Activity (L1210 [22]) was “inactive”, the Activity (L1210 [13]) was -3 g and the half-life [23] was 48 h. It also gave an Activity (L1210 [16]) of -1.5 g, an Activity (L1210 [17]) of -1.5 g and a degraded at 4.7 h [24] of 15%. It also gave an ILS (L1210 [18]) of 73%.
